Test results published in ChEMBL document CHEMBL2331220, “Benzimidazole clubbed with triazolo-thiadiazoles and triazolo-thiadiazines: new anticancer agents” (2013).

Assays:
Format in all cases: functional
[1] = system: SW-620; test: Cytotoxicity against human SW620 cells after 48 hrs by SRB assay; details: SW-620, 48 h
In short: (§1)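 NCI 60-line five-dose screen: cells plated, held 24 h at 37 °C, 5% CO₂ before treatment, with a TCA-fixed time-zero plate. Five final concentrations (0.01–100 µM, 10-fold dilutions) for 48 h. Cells fixed with cold TCA (10% final) and stained with 0.4% SRB in 1% acetic acid. Dye dissolved in 10 mM Tris and read at 515 nm. GI₅₀, TGI and LC₅₀ taken from percent-growth curves.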

[2] = system: HL-60(TB); test: Cytotoxicity against human HL-60(TB) cells after 48 hrs by SRB assay; details: HL-60, 48 h
In short: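 NCI five-dose screen: cells preincubated 24 h at 37 °C, 5% CO₂, with time-zero plates TCA-fixed. Five 10-fold dilutions (0.01–100) were added and cells incubated for 48 h, then fixed in 10% TCA for 60 min at 4 °C. Staining used 0.4% SRB in 1% acetic acid, solubilised in 10 mM Tris, with A515 read. GI₅₀, TGI and LC₅₀ were derived from Tz, control and test absorbances.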

[3] = system: IGROV-1; test: Cytotoxicity against human IGROV1 cells after 48 hrs by SRB assay; details: IGROV-1, 48 h
In short: (§2)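 NCI 60-line five-dose screen. Cells were preincubated 24 h at 37 °C under 5% CO2 and 100% humidity, and time-zero plates were TCA-fixed when compound was added. Five 10-fold concentrations (0.01–100) were tested for 48 h. Cells were fixed with cold TCA (final 10%, 60 min, 4 °C), stained with 0.4% SRB for 10 min, and read at 515 nm. GI50, TGI and LC50 came from growth-percentage formulas, with out-of-range values given as > or <.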

[4] = system: BT-549; test: Cytotoxicity against human BT549 cells after 48 hrs by SRB assay; details: BT-549, 48 h; in short: as §2
[5] = system: SF-295; test: Cytotoxicity against human SF295 cells after 48 hrs by SRB assay; details: SF-295, 48 h; in short: as §2
[6] = system: KM12; test: Cytotoxicity against human KM12 cells after 48 hrs by SRB assay; details: KM12, 48 h; in short: as §2
[7] = system: A498; test: Cytotoxicity against human A498 cells after 48 hrs by SRB assay; details: A498, 48 h; in short: as §2
[8] = system: COLO 205; test: Cytotoxicity against human COLO205 cells after 48 hrs by SRB assay; details: COLO 205, 48 h; in short: as §2
[9] = system: UO-31; test: Cytotoxicity against human UO31 cells after 48 hrs by SRB assay; details: UO-31, 48 h; in short: as §1
[10] = system: NCI-H460; test: Cytotoxicity against human NCI-H460 cells after 48 hrs by SRB assay; details: NCI-H460, 48 h; in short: as §2
[11] = system: HCT-15; test: Cytotoxicity against human HCT15 cells after 48 hrs by SRB assay; details: HCT-15, 48 h; in short: as §2
[12] = system: CCRF-CEM; test: Cytotoxicity against human CCRF-CEM cells after 48 hrs by SRB assay; in short: as §2
[13] = system: OVCAR-3; test: Cytotoxicity against human OVCAR3 cells after 48 hrs by SRB assay; details: OVCAR-3, 48 h; in short: as §2
[14] = system: MDA-MB-435; test: Cytotoxicity against human MDA-MB-435 cells after 48 hrs by SRB assay; details: MDA-MB-435, 48 h; in short: as §2
[15] = system: SNB-19; test: Cytotoxicity against human SNB19 cells after 48 hrs by SRB assay; details: SNB-19, 48 h; in short: as §1
[16] = system: SK-OV-3; test: Cytotoxicity against human SKOV3 cells after 48 hrs by SRB assay; details: SK-OV-3, 48 h; in short: as §1
[17] = system: IGROV-1; test: Cytotoxicity against human IGROV1 cells assessed as cell growth at 10 uM after 48 hrs by SRB assay relative to control; details: IGROV-1, 48 h, read-out: Activity
In short: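 Single-dose NCI screen. Compound was added at 1 × 10^-5 M and cultures were incubated 48 h. End point was sulforhodamine B protein staining, reported as percent growth of treated cells versus untreated control cells.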

[18] = read-out: LC50 (the source's name)
[19] = read-out: pLC50 (the source's name) (converted)

O=C(CCc1nnc2sc(-c3ccc(Cl)cc3Cl)nn12)c1nc2ccccc2[nH]1
GI50 ([1]; read-out: GI50): 204 nM | CC50 [1, 18]: 2480 nM | TGI ([1]; read-out: TGI): 545 nM | GI50 ([1]; read-out: pGI50 (converted)): 204 nM | CC50 [1, 19]: 2510 nM | TGI ([1]; read-out: pTGI (converted)): 550 nM | GI50 ([2]; read-out: GI50): 862 nM | CC50 [2, 18]: > 100000 nM | TGI ([2]; read-out: TGI): 5930 nM | GI50 ([2]; read-out: pGI50 (converted)): 871 nM | CC50 [2, 19]: > 100000 nM | TGI ([2]; read-out: pTGI (converted)): 5890 nM | GI50 ([3]; read-out: GI50): 1310 nM | TGI ([3]; read-out: TGI): 3510 nM | GI50 ([3]; read-out: pGI50 (converted)): 1320 nM | TGI ([3]; read-out: pTGI (converted)): 3470 nM | GI50 ([4]; read-out: GI50): 2160 nM | LC50 ([4]; read-out: LC50): > 100000 nM | TGI ([4]; read-out: TGI): 4770 nM | GI50 ([4]; read-out: pGI50 (converted)): 2140 nM | LC50 ([4]; read-out: pLC50 (converted)): > 100000 nM | TGI ([4]; read-out: pTGI (converted)): 4790 nM | GI50 ([5]; read-out: GI50): 1030 nM | TGI ([5]; read-out: TGI): 2730 nM | GI50 ([5]; read-out: pGI50 (converted)): 1020 nM | TGI ([5]; read-out: pTGI (converted)): 2750 nM | GI50 ([6]; read-out: GI50): 1160 nM | CC50 [6, 18]: 7700 nM | TGI ([6]; read-out: TGI): 2990 nM | GI50 ([6]; read-out: pGI50 (converted)): 1150 nM | CC50 [6, 19]: 7760 nM | TGI ([6]; read-out: pTGI (converted)): 3020 nM | GI50 ([7]; read-out: GI50): 1100 nM | LC50 (concentration giving 50% net cell kill) ([7]; read-out: LC50): 4890 nM | TGI ([7]; read-out: TGI): 2320 nM | GI50 ([7]; read-out: pGI50 (converted)): 1100 nM | LC50 (concentration giving 50% net cell kill) ([7]; read-out: pLC50 (converted)): 4900 nM | TGI ([7]; read-out: pTGI (converted)): 2340 nM | GI50 ([8]; read-out: GI50): 767 nM | CC50 [8, 18]: 5500 nM | TGI ([8]; read-out: TGI): 2210 nM | GI50 ([8]; read-out: pGI50 (converted)): 759 nM | CC50 [8, 19]: 5500 nM | TGI ([8]; read-out: pTGI (converted)): 2190 nM | GI50 ([9]; read-out: GI50): 576 nM | LC50 ([9]; read-out: LC50): 4630 nM | TGI ([9]; read-out: TGI): 2020 nM | GI50 ([9]; read-out: pGI50 (converted)): 575 nM | LC50 ([9]; read-out: pLC50 (converted)): 4680 nM | TGI ([9]; read-out: pTGI (converted)): 2040 nM | GI50 ([10]; read-out: GI50): 766 nM | CC50 [10, 18]: 5210 nM | TGI ([10]; read-out: TGI): 2170 nM | GI50 ([10]; read-out: pGI50 (converted)): 759 nM | CC50 [10, 19]: 5250 nM | TGI ([10]; read-out: pTGI (converted)): 2190 nM | GI50 ([11]; read-out: GI50): 489 nM | TGI ([11]; read-out: TGI): 2210 nM | GI50 ([11]; read-out: pGI50 (converted)): 490 nM | TGI ([11]; read-out: pTGI (converted)): 2240 nM | GI50 ([12]; read-out: GI50): 265 nM | CC50 [12, 18]: > 100000 nM | TGI ([12]; read-out: TGI): 974 nM | GI50 ([12]; read-out: pGI50 (converted)): 263 nM | CC50 [12, 19]: > 100000 nM | TGI ([12]; read-out: pTGI (converted)): 977 nM | GI50 ([13]; read-out: GI50): 514 nM | LC50 ([13]; read-out: LC50): 4600 nM | TGI ([13]; read-out: TGI): 1800 nM | GI50 ([13]; read-out: pGI50 (converted)): 513 nM | LC50 ([13]; read-out: pLC50 (converted)): 4570 nM | TGI ([13]; read-out: pTGI (converted)): 1820 nM | GI50 ([14]; read-out: GI50): 265 nM | TGI ([14]; read-out: TGI): 842 nM | GI50 ([14]; read-out: pGI50 (converted)): 263 nM | TGI ([14]; read-out: pTGI (converted)): 851 nM | GI50 ([15]; read-out: GI50): 1370 nM | CC50 [15, 18]: > 100000 nM | TGI ([15]; read-out: TGI): 5440 nM | GI50 ([15]; read-out: pGI50 (converted)): 1380 nM | CC50 [15, 19]: > 100000 nM | TGI ([15]; read-out: pTGI (converted)): 5500 nM | GI50 ([16]; read-out: GI50): 1860 nM | LC50 ([16]; read-out: LC50): 7280 nM | TGI ([16]; read-out: TGI): 3680 nM | GI50 ([16]; read-out: pGI50 (converted)): 1860 nM | LC50 ([16]; read-out: pLC50 (converted)): 7240 nM | TGI ([16]; read-out: pTGI (converted)): 3720 nM | growth at 10 µM [17]: 0.38%
